Active and inactive are the calls of the source. The calls are words filed in the database; no cut-off is given here.
Legend:
Assay type in all cases: nucleic-acid assay
Details in all cases: Bos taurus
[1] = tested on: Nucleic Acid; test: Binding affinity to calf thymus DNA assessed as change in melting temperature by thermal denaturation assay
Procedure, shortened: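 CT DNA alone or with alkaloid, 10 mM citrate-phosphate buffer pH 7.0. Absorbance at 260 nm was followed while heating from 20 to 100 °C at 0.5 °C/min in 1 cm quartz cuvettes. ΔTm was taken at saturation.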

[2] = tested on: Nucleic Acid; test: Binding affinity to calf thymus DNA assessed as fluorescence quenching by fluorescence spectroscopy analysis
Procedure, shortened: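 Ferrocyanide quenching of alkaloid fluorescence, free and bound to CT DNA, at constant P/D (base pair/alkaloid). KCl and K4[Fe(CN)6] solutions were mixed in different ratios at fixed total ionic strength in 10 mM CP buffer pH 7.0. Intensity was read against rising ferrocyanide. Stern–Volmer quenching constant (Ksv). At least four measurements were averaged per set.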

[3] = tested on: Nucleic Acid; test: Binding affinity to calf thymus DNA in citrate-phosphate buffer at pH 7 assessed as change in viscosity by hydrodynamic method
Procedure, shortened: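 Relative viscosity of CT DNA in 10 mM CP buffer pH 7.0 at 20 °C with increasing alkaloid (varying D/P), mixed by slow nitrogen bubbling. Flow times were measured in triplicate to 0.01 s. Contour length increase (L/Lo) was plotted against r.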

[4] = tested on: Nucleic Acid; test: Binding affinity to calf thymus DNA in citrate-phosphate buffer at pH 7 by circular dichroism spectral analysis
Procedure, shortened: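 CD spectra of CT DNA titrated with increasing alkaloid in 10 mM CP buffer pH 7.0 at 20 °C. Output is molar ellipticity, [θ] = [θ]obs/10lC.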

With `COc1ccc2cc3[n+](cc2c1OCC(=O)NCc1ccccc1)CCc1cc2c(cc1-3)OCO2.[Cl-]` the ΔTm [1] was 14 °C, the KSV [2] was 48 M⁻¹ and the Activity [3] was “Active”.

For `COc1ccc2cc3[n+](cc2c1OC)CCc1cc2c(cc1-3)OCO2.[Cl-]` [BERBERINE CHLORIDE], the ΔTm [1] was 9 °C, the Activity [4] was “Active” and the KSV [2] was 90 M⁻¹. For the same molecule, the Activity [3] was “Active”.

With `COc1ccc2cc3[n+](cc2c1OCC(=O)Nc1ccccc1)CCc1cc2c(cc1-3)OCO2.[Cl-]` the ΔTm [1] was 15.5 °C, the Activity [4] was “Active” and the KSV [2] was 57 M⁻¹. For the same molecule, the Activity [3] was “Active”.

With `COc1ccc2cc3[n+](cc2c1OCC(=O)NCCc1ccccc1)CCc1cc2c(cc1-3)OCO2.[Cl-]` the ΔTm [1] was 12 °C, the KSV [2] was 37 M⁻¹ and the Activity [3] was “Active”.

Source: ChEMBL document CHEMBL2010762, “Synthesis of novel 9-O-N-aryl/aryl-alkyl amino carbonyl methyl substituted berberine analogs and evaluation of DNA binding aspects” (Bioorg Med Chem, 2012)
